Data: ChEMBL document CHEMBL4007487, “Discovery of Novel Pyridone-Conjugated Monosulfactams as Potent and Broad-Spectrum Antibiotics for Multidrug-Resistant Gram-Negative Infections” (J Med Chem, 2017)
In brackets after ≈: the same amount, converted by molar mass.

Assays:
Klebsiella pneumoniae [1] = assay: In vivo antibacterial activity against multidrug resistant Klebsiella pneumoniae isolate 212232 infected in Kunming mouse systemic infection model assessed as increase in mouse survival administered subcutaneously 0.5 to 4 hrs post infection measured after 48 hrs by Bliss method; format: functional; details: isolate 212232, sc
Method in brief: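 Kunming mice, half male and half female, 18–22 g, 5 per group. Infected intraperitoneally with 0.5 mL of MDR clinical K. pneumoniae 212232 at 3×10^6 CFU/mL. Subcutaneous doses of 3.125, 6.25, 12.5, 25, 50 and 100 mg/kg were given at 0.5 and 4.0 h post-infection.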

Escherichia coli [2] = assay: Antibacterial activity against Escherichia coli isolate 210737 after 18 hrs by broth microdilution method; format: functional; details: isolate 210737, 18 h
Method in brief: (§1)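 CLSI broth microdilution in Mueller-Hinton broth with 16 mg/L 2,2'-bipyridyl added. Compounds were dissolved in DMSO, or in water for meropenem and ceftizoxime sodium, then serially diluted in growth medium.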

Klebsiella pneumoniae [3] = assay: Antibacterial activity against Klebsiella pneumoniae isolate 212232 after 18 hrs by broth microdilution method; format: functional; details: isolate 212232, 18 h; method in brief: as §1
Acinetobacter baumannii = assay: Antibacterial activity against extended spectrum beta-lactamase OXA-23 producing multidrug resistant Acinetobacter baumannii clinical isolates after 18 hrs by broth microdilution method; format: functional
Plasma = assay: Fraction unbound in human plasma at 10 uM after 4 hrs by LC-MS/MS based rapid equilibrium dialysis method; format: ADME, cell-free
Method in brief: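 Human plasma spiked at 10 μM was dialysed against buffer in a rapid equilibrium dialysis device for 4 h at 37 °C under 5% CO2 (n = 4). Both sides were quantified by LC–MS/MS. Fraction unbound was taken as the buffer concentration divided by the total plasma-side concentration.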

Pseudomonas aeruginosa = assay: Antibacterial activity against extended spectrum beta-lactamase IMP-4 producing multidrug resistant Pseudomonas aeruginosa clinical isolates after 18 hrs by broth microdilution method; format: functional
[4] = Drug degradation in human plasma at 10 uM after 4 hrs by LC-MS/MS analysis; format: ADME, cell-free; details: read-out: Drug degradation
Method in brief: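 Human plasma containing compound (10 μM, n = 4) was incubated for 4 h at 37 °C under 5% CO2. Concentrations at T0 and at 4 h were measured by LC–MS/MS, and degradation was expressed as a percentage relative to the T0 average.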

Escherichia coli [5] = assay: In vivo antibacterial activity against Escherichia coli isolate 210737 infected in Kunming mouse systemic infection model assessed as increase in mouse survival administered subcutaneously 0.5 to 4 hrs post infection measured after 48 hrs by Bliss method; format: functional; details: isolate 210737, sc
Method in brief: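 Kunming mice, half male and half female, 18–22 g, 5 per group. Lethal systemic infection by intraperitoneal injection of 0.5 mL clinical E. coli 210737 inoculum at 5×10^4 CFU/mL. Given subcutaneously twice, at 0.5 and 4.0 h post-infection, at doses of 0.625 to 20 mg/kg.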

in vivo [6] = details: Sprague-Dawley, rat, iv, 1 mg/kg
Klebsiella pneumoniae [7] = assay: Antibacterial activity against extended spectrum beta-lactamase KPC-2 producing multidrug resistant Klebsiella pneumoniae clinical isolates after 18 hrs by broth microdilution method; format: functional; details: Klebsiella pneumoniae, 18 h; read-out: MIC
Escherichia coli [8] = assay: Antibacterial activity against extended spectrum beta-lactamases producing Escherichia coli clinical isolates after 18 hrs by broth microdilution method; format: functional
[9] = Volume of distribution in steady state in Sprague-Dawley rat at 1 mg/kg, iv measured up to 180 mins by LC-MS/MS analysis; format: ADME, organism-based; details: in vivo, read-out: Vdss
Method in brief: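 Male Sprague-Dawley rats (200–220 g, n = 3 per group) received 1.0 mg/kg iv in water. Blood was taken from the retrobulbar vein at 2, 5, 15, 30, 45, 60, 90 and 180 min. Plasma was quantified by LC–MS/MS, and parameters were derived by noncompartmental analysis of mean plasma concentrations.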

Klebsiella pneumoniae [10] = assay: In vivo antibacterial activity against multidrug resistant Klebsiella pneumoniae isolate 212232 infected in Kunming mouse systemic infection model assessed as increase in mouse survival at 100 mg/kg, sc administered 0.5 to 4 hrs post infection measured after 48 hrs by Bliss method; format: functional; details: isolate 212232, sc
Method in brief: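 Lethal intraperitoneal infection of Kunming mice (mixed sex, 18–22 g, 5 per group) with 0.5 mL MDR K. pneumoniae 212232 at 3×10^6 CFU/mL. The 100 mg/kg dose was given subcutaneously at 0.5 and 4.0 h post-infection. Read-out is the percentage of mice surviving at 48 h after treatment.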

in vivo [11] = details: Sprague-Dawley, rat, iv, 1 mg/kg; remark: listed apart in the source
[12] = Clearance in Sprague-Dawley rat at 1 mg/kg, iv measured up to 180 mins by LC-MS/MS analysis; details: in vivo

SMILES | ED50 (Klebsiella pneumoniae [1]) | MIC (Escherichia coli [2]) | MIC (Klebsiella pneumoniae [3]) | MIC (Acinetobacter baumannii) | Fu (Plasma) | MIC (Pseudomonas aeruginosa) | metabolised at 4 h, 10 µM [4] | ED50 (Escherichia coli [5]) | AUC(0-t) at 3 h (in vivo [6]) | MIC (Klebsiella pneumoniae [7]) | MIC (Escherichia coli [8]) | Vd [9] | survival at 100 mg/kg (Klebsiella pneumoniae [10]) | half-life (in vivo [11]) | clearance at 3 h [12]
CC1(C)[C@H](NC(=O)/C(=N\OCc2cc(=O)c(O)cn2O)c2csc(N)n2)C(=O)N1OS(=O)(=O)O | > 100 mg/kg | 0.25 µg/mL (≈ 0.482 µM) | 0.25 µg/mL (≈ 0.482 µM) | 0.5 to 64 µg/mL (≈ 0.964 to 123 µM) | 47% | 1 to 4 µg/mL (≈ 1.93 to 7.71 µM) | 12% | 4.19 mg/kg | 1710 ng·h/mL | 0.25 to 64 µg/mL (≈ 0.482 to 123 µM) | 0.25 to 1 µg/mL (≈ 0.482 to 1.93 µM) | 0.14 L/kg | 40% | – | –
CC(C)C(O/N=C(\C(=O)N[C@@H]1C(=O)N(OS(=O)(=O)O)C1(C)C)c1nc(N)sc1Cl)c1cc(=O)c(O)cn1O (some centres not stated) | – | 1 µg/mL (≈ 1.68 µM) | 0.06 µg/mL (≈ 0.101 µM) | 0.06 to 2 µg/mL (≈ 0.101 to 3.36 µM) | 23% | 0.25 to 8 µg/mL (≈ 0.42 to 13.4 µM) | 22% | 6.94 mg/kg | 634 ng·h/mL | 0.06 to 0.5 µg/mL (≈ 0.101 to 0.84 µM) | 0.06 to 1 µg/mL (≈ 0.101 to 1.68 µM) | 1.41 L/kg | – | 90 min | 26.9 mL/min/kg
CC1(C)[C@H](NC(=O)/C(=N\OC(CS(C)(=O)=O)c2cc(=O)c(O)cn2O)c2csc(N)n2)C(=O)N1OS(=O)(=O)O (some centres not stated) | – | 0.06 µg/mL (≈ 0.0983 µM) | 0.06 µg/mL (≈ 0.0983 µM) | 0.25 to 2 µg/mL (≈ 0.409 to 3.28 µM) | 64% | 1 to 32 µg/mL (≈ 1.64 to 52.4 µM) | 34% | 5.32 mg/kg | 1890 ng·h/mL | 0.06 to 2 µg/mL (≈ 0.0983 to 3.28 µM) | – | 0.21 L/kg | – | 19.8 min | 9.3 mL/min/kg
C[C@@H](O)[C@H]1C(=O)N2C(C(=O)O)=C(S[C@@H]3CN[C@H](C(=O)N(C)C)C3)[C@H](C)[C@H]12 [MEROPENEM] | > 100 mg/kg | 0.125 µg/mL (≈ 0.326 µM) | > 64 µg/mL | 64 µg/mL (≈ 167 µM) | – | 32 to 64 µg/mL (≈ 83.4 to 167 µM) | – | 2.04 mg/kg | – | 32 to 64 µg/mL (≈ 83.4 to 167 µM) | 0.125 to 8 µg/mL (≈ 0.326 to 20.9 µM) | – | 0% | – | –
